For series [1], the target named is Serine/threonine-protein kinase mTOR (Homo sapiens, UniProt P42345). Nature of the series: Inhibition of mTOR (unknown origin) assessed as reduction in p70S6K phosphorylation.
For series [2], the species on record is Homo sapiens. Nature of the series: Selectivity ratio of IC50 for human PI3Kbeta to IC50 for human PI3Kdelta. Put shortly:
(§1)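 IC50s for the PI3K α, β, γ and δ isoforms came from a commercial PI3K inhibitory activity assay kit. Each IC50 is the mean of at least two experiments. The ratio is the α, β or γ IC50 divided by the δ IC50.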

The target of series [3] is CYP2C19 (Homo sapiens, UniProt P33261). Briefly: Inhibition of CYP2C19 in human liver microsomes at 10 uM using testosterone/dextromethorphan as probe substrate measured after 10 mins relative to control. In kind it is ADME. In general terms: Microsomes from liver hold many membrane-bound enzymes, among them those of drug oxidation.
Chain of CYP2C19 (P33261 whole entry): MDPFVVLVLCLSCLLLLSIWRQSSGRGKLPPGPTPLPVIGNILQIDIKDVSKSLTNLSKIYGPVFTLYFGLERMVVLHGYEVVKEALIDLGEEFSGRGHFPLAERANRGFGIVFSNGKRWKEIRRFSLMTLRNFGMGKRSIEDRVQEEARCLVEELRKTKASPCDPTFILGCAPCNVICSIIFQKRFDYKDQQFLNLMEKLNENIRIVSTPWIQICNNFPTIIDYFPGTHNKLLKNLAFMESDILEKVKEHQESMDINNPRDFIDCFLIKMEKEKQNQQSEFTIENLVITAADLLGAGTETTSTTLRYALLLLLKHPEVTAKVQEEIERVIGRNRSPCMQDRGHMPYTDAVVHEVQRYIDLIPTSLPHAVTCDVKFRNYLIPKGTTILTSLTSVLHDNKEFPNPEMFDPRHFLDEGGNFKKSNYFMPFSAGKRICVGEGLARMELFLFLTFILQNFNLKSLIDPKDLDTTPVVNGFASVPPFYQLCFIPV
Series [4] is described as follows: Protein binding in DBA1/J mouse plasma. In kind it is ADME, cell-free. The conditions noted are these: read-out: PPB (converted).
Series [5] concerns the target Voltage-gated inwardly rectifying potassium channel KCNH2 (Homo sapiens, UniProt Q12809). Nature of the series: Inhibition of human ERG.
The test system of series [6] is Mus musculus. Briefly: Antiarthritic activity in complete Freund's adjuvant-induced DBA1/J mouse arthritis model assessed as inhibition in clinical arthritis score at 30 mg/kg, po […] relative to control. The class given is functional, organism-based. Put shortly: (§2)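 Male DBA1j mice had arthritis induced with a collagen mixture and were enrolled once clinical signs appeared. Animals were split into four groups of eight: vehicle, a positive control and two doses of test compound. Treatment ran four weeks. The read-out was percentage inhibition of clinical arthritis score versus the vehicle group.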

Series [7] in a line: Half life in C57BL/6J mouse at 3 mg/kg, po measured up to 30 hrs by LC-MS/MS analysis. In kind it is ADME, organism-based. The note with it: in vivo. Put shortly: (§3)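 Male C57BL/6J mice (n = 6) received single doses of 3 mg/kg po or 1 mg/kg iv. Plasma concentrations were measured by LC-MS. Values are mean ± SD. Oral bioavailability (%F) was calculated from the ratio to iv AUC.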

The target in series [8] is CYP3A4 (Homo sapiens, UniProt P08684). Nature of the series: Inhibition of CYP3A4 in human liver microsomes at 10 uM using testosterone/dextromethorphan as probe substrate measured after 10 mins relative to control. The class given is ADME.
Chain of CYP3A4 (P08684 whole entry): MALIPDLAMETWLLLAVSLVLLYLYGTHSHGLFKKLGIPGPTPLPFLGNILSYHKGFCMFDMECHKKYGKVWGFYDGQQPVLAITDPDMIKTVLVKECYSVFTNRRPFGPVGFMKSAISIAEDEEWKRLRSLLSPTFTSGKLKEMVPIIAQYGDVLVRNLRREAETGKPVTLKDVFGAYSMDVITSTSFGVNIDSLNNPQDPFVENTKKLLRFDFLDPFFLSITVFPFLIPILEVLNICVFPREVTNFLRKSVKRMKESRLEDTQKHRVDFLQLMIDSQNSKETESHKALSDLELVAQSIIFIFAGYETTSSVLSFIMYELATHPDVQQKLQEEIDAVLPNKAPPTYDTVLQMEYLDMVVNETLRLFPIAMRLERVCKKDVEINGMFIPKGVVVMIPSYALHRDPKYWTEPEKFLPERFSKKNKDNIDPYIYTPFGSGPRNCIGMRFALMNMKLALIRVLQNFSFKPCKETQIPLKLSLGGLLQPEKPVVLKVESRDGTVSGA
Series [9] in a line: AUC (0 to infinity) in C57BL/6J mouse 1 mg/kg, iv measured up to 30 hrs by LC-MS/MS analysis. Further details: dose 1 mg/kg, time infinity, route intravenous. The conditions noted are these: in vivo. In kind it is ADME, organism-based. Put shortly:
(§4)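 Single-dose PK in male C57BL/6J mice (n = 6), dosed 1 mg/kg iv or 3 mg/kg orally. Plasma drug levels were measured by LC-MS, and PK parameters (Tmax, Cmax, t1/2, Cl, AUC, %F) were derived. Values are given as mean ± SD. Oral bioavailability was calculated against the iv AUC.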

The subject of series [10] is Mus musculus. Nature of the series: Antiarthritic activity in complete Freund's adjuvant-induced DBA1/J mouse arthritis model assessed as inhibition in clinical arthritis score at 10 mg/kg, po administered […] relative to control. The class given is functional, organism-based. Put shortly: as §2
Series [11] can be described thus: AUC (0 to infinity) in C57BL/6J mouse 3 mg/kg, po measured up to 30 hrs by LC-MS/MS analysis. In kind it is ADME, organism-based. Further details: dose 3 mg/kg, route oral, time infinity. The conditions noted are these: in vivo. Put shortly:
as §4

The nature of series [12]: Oral bioavailability in C57BL/6J mouse at 3 mg/kg measured up to 30 hrs by LC-MS/MS analysis. In kind it is ADME, organism-based. The note with it: in vivo. Put shortly: as §3
For series [13], the target named is T1, Phosphatidylinositol 4,5-bisphosphate 3-kinase catalytic subunit delta isoform (Homo sapiens, UniProt O00329).
T1 sequence (O00329 whole entry): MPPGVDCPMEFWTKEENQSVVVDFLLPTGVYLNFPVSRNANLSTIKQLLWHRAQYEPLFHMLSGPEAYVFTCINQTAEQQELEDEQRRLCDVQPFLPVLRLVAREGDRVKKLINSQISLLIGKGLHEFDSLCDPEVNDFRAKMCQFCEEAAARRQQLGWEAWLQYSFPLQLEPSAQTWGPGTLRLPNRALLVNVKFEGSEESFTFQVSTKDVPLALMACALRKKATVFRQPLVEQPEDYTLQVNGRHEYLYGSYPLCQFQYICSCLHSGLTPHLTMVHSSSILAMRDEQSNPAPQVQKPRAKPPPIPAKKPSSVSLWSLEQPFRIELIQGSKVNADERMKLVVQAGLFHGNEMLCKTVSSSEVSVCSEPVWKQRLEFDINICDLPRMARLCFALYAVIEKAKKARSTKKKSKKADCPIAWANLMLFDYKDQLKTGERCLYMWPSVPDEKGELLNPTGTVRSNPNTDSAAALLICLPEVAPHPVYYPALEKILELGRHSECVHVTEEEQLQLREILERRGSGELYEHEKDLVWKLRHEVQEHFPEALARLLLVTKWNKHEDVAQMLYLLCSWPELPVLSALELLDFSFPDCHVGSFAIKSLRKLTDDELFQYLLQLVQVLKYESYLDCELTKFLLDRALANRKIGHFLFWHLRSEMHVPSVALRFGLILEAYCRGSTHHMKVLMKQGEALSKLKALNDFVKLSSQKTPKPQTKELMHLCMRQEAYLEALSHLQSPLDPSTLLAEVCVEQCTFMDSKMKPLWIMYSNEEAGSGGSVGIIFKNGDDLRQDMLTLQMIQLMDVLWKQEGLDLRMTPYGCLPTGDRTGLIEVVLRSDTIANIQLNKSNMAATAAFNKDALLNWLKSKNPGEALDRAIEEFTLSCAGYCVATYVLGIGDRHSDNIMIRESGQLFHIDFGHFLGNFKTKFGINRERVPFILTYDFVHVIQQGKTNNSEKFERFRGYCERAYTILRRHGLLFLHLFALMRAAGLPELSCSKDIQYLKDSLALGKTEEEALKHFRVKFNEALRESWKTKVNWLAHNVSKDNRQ
Nature of the series: Inhibition of human PI3Kdelta using PIP2 as substrate after 1 hr.

The nature of series [14]: Tmax in C57BL/6J mouse at 3 mg/kg, po measured up to 30 hrs by LC-MS/MS analysis. The class given is ADME, organism-based. The conditions noted are these: in vivo. Put shortly:
as §3

For series [15], the species on record is Homo sapiens. Briefly: Selectivity ratio of IC50 for human PI3Kgamma to IC50 for human PI3Kdelta. In short, it runs like this:
as §1

Series [16] in a line: Cmax in C57BL/6J mouse at 3 mg/kg, po measured up to 30 hrs by LC-MS/MS analysis. In kind it is ADME, organism-based. Further details: dose 3 mg/kg, route oral. The conditions noted are these: in vivo. In short, it runs like this:
as §3

A short description of series [17]: Toxicity in DBA1/J mouse assessed as reduction in body weight at 30 mg/kg, po administered for […] measured thrice per week. The conditions noted are these: in vivo. The class given is organism-based. Put shortly: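 The model was collagen-induced arthritis in male DBA1j mice, with eight per group and four weeks of treatment. Body weight was recorded three times weekly as a marker of treatment-related side effects.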

Series [18] addresses Phosphatidylinositol 4,5-bisphosphate 3-kinase catalytic subunit beta isoform (Homo sapiens, UniProt P42338). Briefly: Inhibition of human PI3Kbeta using PIP2 as substrate after 1 hr.

Active and inactive are the calls of the source. No cut-off for these calls is given here.

By IC50 is commonly meant the concentration that inhibits the measured activity by half. For orientation: inhibition means how much of the control response was suppressed. The term half-life denotes how long it takes for the measured level to halve. What is called AUC is the area under the concentration-time curve, a measure of exposure. A lower AUC goes with less exposure. The term bioavailability denotes the share of a dose that reaches the circulation, judged against a reference dose that is usually intravenous. Higher therefore signals much systemic uptake. Usually Tmax stands for the time from dosing to the highest level. By Cmax is commonly meant the maximum level reached in the sampled fluid or tissue.

Chain of Phosphatidylinositol 4,5-bisphosphate 3-kinase catalytic subunit beta isoform (P42338 whole entry, canonical isoform): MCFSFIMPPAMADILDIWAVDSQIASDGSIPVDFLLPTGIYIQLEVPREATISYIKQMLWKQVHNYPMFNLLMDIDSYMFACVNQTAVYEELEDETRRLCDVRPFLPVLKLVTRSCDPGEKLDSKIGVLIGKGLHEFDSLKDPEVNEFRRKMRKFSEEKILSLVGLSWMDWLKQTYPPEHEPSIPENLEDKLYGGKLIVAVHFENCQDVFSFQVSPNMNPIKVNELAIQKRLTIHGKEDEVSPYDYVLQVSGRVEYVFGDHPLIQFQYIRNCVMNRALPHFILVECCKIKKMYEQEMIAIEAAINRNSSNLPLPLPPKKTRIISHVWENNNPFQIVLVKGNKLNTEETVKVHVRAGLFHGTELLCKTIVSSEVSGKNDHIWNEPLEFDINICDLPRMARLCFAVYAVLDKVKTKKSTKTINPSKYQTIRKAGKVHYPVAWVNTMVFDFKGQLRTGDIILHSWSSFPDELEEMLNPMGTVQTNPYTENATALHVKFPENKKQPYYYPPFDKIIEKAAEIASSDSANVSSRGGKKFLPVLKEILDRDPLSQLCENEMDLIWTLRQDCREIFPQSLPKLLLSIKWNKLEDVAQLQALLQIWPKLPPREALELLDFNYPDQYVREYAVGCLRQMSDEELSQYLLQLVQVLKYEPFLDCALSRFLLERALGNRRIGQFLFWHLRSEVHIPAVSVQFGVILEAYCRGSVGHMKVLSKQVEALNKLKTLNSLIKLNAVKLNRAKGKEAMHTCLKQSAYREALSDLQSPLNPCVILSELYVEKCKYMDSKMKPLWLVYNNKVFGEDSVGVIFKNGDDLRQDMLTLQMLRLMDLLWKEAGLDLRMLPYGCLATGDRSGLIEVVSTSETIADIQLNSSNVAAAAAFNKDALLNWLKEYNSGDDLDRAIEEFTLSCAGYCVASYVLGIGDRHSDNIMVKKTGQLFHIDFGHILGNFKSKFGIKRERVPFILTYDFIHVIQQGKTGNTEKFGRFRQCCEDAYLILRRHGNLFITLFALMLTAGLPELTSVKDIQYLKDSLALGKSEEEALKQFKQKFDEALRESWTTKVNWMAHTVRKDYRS
Chain of Voltage-gated inwardly rectifying potassium channel KCNH2 (Q12809 whole entry): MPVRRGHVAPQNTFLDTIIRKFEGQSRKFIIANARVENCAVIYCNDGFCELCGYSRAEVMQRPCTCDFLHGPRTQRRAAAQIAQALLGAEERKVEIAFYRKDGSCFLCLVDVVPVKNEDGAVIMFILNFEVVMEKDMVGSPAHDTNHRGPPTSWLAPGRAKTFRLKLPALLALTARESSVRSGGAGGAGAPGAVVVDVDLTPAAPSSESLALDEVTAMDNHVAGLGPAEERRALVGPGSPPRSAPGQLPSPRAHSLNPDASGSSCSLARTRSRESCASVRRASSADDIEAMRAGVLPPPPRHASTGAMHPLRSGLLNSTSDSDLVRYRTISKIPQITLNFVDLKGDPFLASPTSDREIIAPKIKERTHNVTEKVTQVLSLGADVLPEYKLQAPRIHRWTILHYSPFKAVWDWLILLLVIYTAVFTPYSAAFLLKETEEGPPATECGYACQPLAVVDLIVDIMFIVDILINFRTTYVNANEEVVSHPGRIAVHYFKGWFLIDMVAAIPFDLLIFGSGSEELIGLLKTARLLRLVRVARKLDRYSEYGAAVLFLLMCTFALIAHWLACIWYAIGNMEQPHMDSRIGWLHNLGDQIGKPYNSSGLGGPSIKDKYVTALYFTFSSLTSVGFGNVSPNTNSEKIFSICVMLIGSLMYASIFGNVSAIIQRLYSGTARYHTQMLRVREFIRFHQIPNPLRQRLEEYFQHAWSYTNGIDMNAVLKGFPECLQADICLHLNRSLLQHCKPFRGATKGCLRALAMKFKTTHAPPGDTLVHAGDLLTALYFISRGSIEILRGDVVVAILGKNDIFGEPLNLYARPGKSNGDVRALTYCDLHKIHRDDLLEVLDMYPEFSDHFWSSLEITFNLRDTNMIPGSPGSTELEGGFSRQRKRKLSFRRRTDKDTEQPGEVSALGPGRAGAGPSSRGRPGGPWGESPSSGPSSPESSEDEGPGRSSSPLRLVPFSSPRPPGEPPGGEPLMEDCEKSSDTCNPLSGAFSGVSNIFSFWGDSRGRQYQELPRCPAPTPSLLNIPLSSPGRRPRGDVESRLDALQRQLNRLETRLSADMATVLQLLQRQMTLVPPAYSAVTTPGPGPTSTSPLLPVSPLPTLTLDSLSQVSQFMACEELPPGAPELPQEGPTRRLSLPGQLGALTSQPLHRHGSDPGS

With `COc1ccc(Cn2c(=O)n(C)c3c4cc(-c5cnc(OC)c(NS(C)(=O)=O)c5)ccc4ncc32)cc1`, the IC50 in [1] was over 1000 nM; in series [5] it was over 30000 nM; in series [13], 1.9 nM; in series [18], 589 nM. The Ratio IC50 in series [2] amounted to 310; in series [15] it was 59. The inhibition at 10 min, 10 µM in series [3] and in series [8] was under 10% each time. Moreover, the fraction unbound in series [4] is 0.11. Besides, the inhibition result in series [6] and in series [10] was “Active” in each case. In addition, in series [7], the half-life was 3.48 h. The results for the area under the curve (AUC) in series [9] and in series [11] were 1850 ng·h/mL and 3830 ng·h/mL, respectively. Also, the bioavailability in series [12] amounted to 68.9%. In series [14], the time of peak concentration (Tmax) came out at 0.25 h. Besides, the Cmax in series [16] amounted to 1280 ng/mL. In addition, the Activity entry in series [17] is “Non-Toxic”.

For the origin of these results see ChEMBL document CHEMBL4390691, “Discovery of 1,3-dihydro-2H-imidazo[4,5-c]quinolin-2-ones based novel, potent and PI3Kδ selective inhibitors” (Bioorg Med Chem Lett, 2019).
